From ChEMBL document CHEMBL5058577, “EUbOPEN Chemogenomics Library 2 (Multiplex)” (2022)

Test system: HEK-293T
Assay: Multiplex assay against HEK293T
Format: toxicity, cell-based
Conditions: human
Method in brief: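 At seeding, live cells were stained with Hoechst33342, BioTracker Green Microtubule Cytoskeleton Dye, MitoTracker Red and Annexin V Alexa Fluor 680. After compound addition they were imaged on a CQ1 microscope at 37°C and 5% CO2, and CellPathfinder machine-learning gating sorted them into Hoechst high-intensity objects or normal cells, with normal cells further split into healthy, pyknosed or fragmented nuclei and pyknosed cells into mitotic or apoptotic. Tubulin, mitochondrial-mass and membrane-permeability phenotypes are given as per cents of cells with healthy nuclei.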

[1] = 12 h, 1 µM, compound concentration 1 uM, replicate 1
[2] = 12 h, 1 µM, compound concentration 1 uM, replicate 2
[3] = 12 h, 10 µM, compound concentration 10 uM, replicate 1
[4] = 12 h, 10 µM, compound concentration 10 uM, replicate 2
[5] = 24 h, 1 µM, compound concentration 1 uM, replicate 1
[6] = 24 h, 1 µM, compound concentration 1 uM, replicate 2
[7] = 24 h, 10 µM, compound concentration 10 uM, replicate 1
[8] = 24 h, 10 µM, compound concentration 10 uM, replicate 2
[9] = 48 h, 1 µM, compound concentration 1 uM, replicate 1
[10] = 48 h, 1 µM, compound concentration 1 uM, replicate 2
[11] = 48 h, 10 µM, compound concentration 10 uM, replicate 1
[12] = 48 h, 10 µM, compound concentration 10 uM, replicate 2

## Cc1nn(C)c2nc(NNC(=O)Nc3cc(Cl)nc(Cl)c3)cc(C(C)C)c12
[1]
  Population Apoptotic (%): 27%
  Population Fragmented Nuclei (%): 5%
  Population Healthy Nuclei (%): 77%
  Population Hoechst High Intensity Objects (%): 5%
  Population Membrane Permeable-Phenotype (%): 0%
  Population Mitochondria Different-Phenotype (%): 37%
  Population Mitotic Cells (%): 72%
  Population Normal (%): 94%
  Population Pyknosed Nuclei (%): 16%
  Population Tubulin-Different-Phenotype (%): 26%
  Total Cell Count: 467
[2]
  Population Apoptotic (%): 40%
  Population Healthy Nuclei (%): 81%
  Population Hoechst High Intensity Objects (%): 2%
  Population Mitochondria Different-Phenotype (%): 59%
  Population Mitotic Cells (%): 60%
  Population Normal (%): 97%
  Population Pyknosed Nuclei (%): 13%
  Population Tubulin-Different-Phenotype (%): 25%
  Total Cell Count: 383
[3]
  Population Apoptotic (%): 55%
  Population Fragmented Nuclei (%): 5%
  Population Healthy Nuclei (%): 61%
  Population Hoechst High Intensity Objects (%): 12%
  Population Membrane Permeable-Phenotype (%): 1%
  Population Mitochondria Different-Phenotype (%): 79%
  Population Mitotic Cells (%): 44%
  Population Normal (%): 88%
  Population Pyknosed Nuclei (%): 32%
  Population Tubulin-Different-Phenotype (%): 80%
  Total Cell Count: 300
[4]
  Population Apoptotic (%): 46%
  Population Fragmented Nuclei (%): 4%
  Population Healthy Nuclei (%): 74%
  Population Hoechst High Intensity Objects (%): 3%
  Population Mitochondria Different-Phenotype (%): 84%
  Population Mitotic Cells (%): 53%
  Population Normal (%): 96%
  Population Pyknosed Nuclei (%): 21%
  Population Tubulin-Different-Phenotype (%): 75%
  Total Cell Count: 396
[5]
  Population Apoptotic (%): 31%
  Population Fragmented Nuclei (%): 9%
  Population Healthy Nuclei (%): 78%
  Population Hoechst High Intensity Objects (%): 3%
  Population Membrane Permeable-Phenotype (%): 0%
  Population Mitochondria Different-Phenotype (%): 27%
  Population Mitotic Cells (%): 68%
  Population Normal (%): 96%
  Population Pyknosed Nuclei (%): 11%
  Population Tubulin-Different-Phenotype (%): 20%
  Total Cell Count: 608
[6]
  Population Fragmented Nuclei (%): 6%
  Population Healthy Nuclei (%): 82%
  Population Hoechst High Intensity Objects (%): 1%
  Population Mitochondria Different-Phenotype (%): 37%
  Population Normal (%): 98%
  Population Tubulin-Different-Phenotype (%): 19%
  Total Cell Count: 512
[7]
  Population Apoptotic (%): 59%
  Population Fragmented Nuclei (%): 10%
  Population Healthy Nuclei (%): 66%
  Population Hoechst High Intensity Objects (%): 5%
  Population Membrane Permeable-Phenotype (%): 0%
  Population Mitochondria Different-Phenotype (%): 78%
  Population Mitotic Cells (%): 40%
  Population Normal (%): 94%
  Population Pyknosed Nuclei (%): 22%
  Population Tubulin-Different-Phenotype (%): 74%
  Total Cell Count: 321
[8]
  Population Apoptotic (%): 55%
  Population Fragmented Nuclei (%): 5%
  Population Healthy Nuclei (%): 78%
  Population Mitochondria Different-Phenotype (%): 80%
  Population Mitotic Cells (%): 44%
  Population Normal (%): 95%
  Population Pyknosed Nuclei (%): 16%
  Population Tubulin-Different-Phenotype (%): 69%
  Total Cell Count: 440
[9]
  Population Apoptotic (%): 27%
  Population Fragmented Nuclei (%): 12%
  Population Healthy Nuclei (%): 78%
  Population Hoechst High Intensity Objects (%): 3%
  Population Membrane Permeable-Phenotype (%): 1%
  Population Mitochondria Different-Phenotype (%): 17%
  Population Mitotic Cells (%): 72%
  Population Normal (%): 96%
  Population Pyknosed Nuclei (%): 9%
  Population Tubulin-Different-Phenotype (%): 16%
  Total Cell Count: 912
[10]
  Population Apoptotic (%): 18%
  Population Fragmented Nuclei (%): 13%
  Population Healthy Nuclei (%): 81%
  Population Hoechst High Intensity Objects (%): 2%
  Population Mitochondria Different-Phenotype (%): 25%
  Population Mitotic Cells (%): 81%
  Population Normal (%): 97%
  Population Pyknosed Nuclei (%): 5%
  Population Tubulin-Different-Phenotype (%): 19%
  Total Cell Count: 748
[11]
  Population Apoptotic (%): 62%
  Population Fragmented Nuclei (%): 9%
  Population Healthy Nuclei (%): 72%
  Population Hoechst High Intensity Objects (%): 3%
  Population Membrane Permeable-Phenotype (%): 0%
  Population Mitochondria Different-Phenotype (%): 82%
  Population Mitotic Cells (%): 37%
  Population Normal (%): 96%
  Population Pyknosed Nuclei (%): 18%
  Population Tubulin-Different-Phenotype (%): 78%
  Total Cell Count: 387
[12]
  Population Apoptotic (%): 45%
  Population Healthy Nuclei (%): 79%
  Population Hoechst High Intensity Objects (%): 4%
  Population Mitochondria Different-Phenotype (%): 71%
  Population Mitotic Cells (%): 55%
  Population Normal (%): 95%
  Population Pyknosed Nuclei (%): 10%
  Population Tubulin-Different-Phenotype (%): 63%
  Total Cell Count: 593
